Test results from ChEMBL document CHEMBL1127318, “Hypoxia-selective antitumor agents. 8. Bis(nitroimidazolyl)alkanecarboxamides: a new class of hypoxia-selective cytotoxins and hypoxic cell radiosensitisers” (J Med Chem, 1994).

Tests used:
CHO-AA8 [1] = assay: Compound concentration required to reduce cell survival to 10% of control values under hypoxic condition.; assay type: cell-based, Cricetulus griseus; settings: chinese hamster
Outline: (§1)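 Chinese hamster AA8 cells at plateau phase, 10⁶/mL, in magnetically stirred 10-mL suspensions. Gassed continuously with 5% CO₂ in N₂ (hypoxic) or in air (aerobic); cells and drug preequilibrated under the gas for 60 min. Clonogenic plating efficiency read every 0.5–1 h for up to 8 h at several drug concentrations. Concentration × time for 10% survival (CT10) estimated at each concentration.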

CHO-AA8 [2] = assay: Concentration required to reduce AA8 cell numbers to 50% of controls in a growth inhibition microassay; assay type: functional, cell-based; settings: Cricetulus griseus
Outline: (§2)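 Cells kept as log-phase monolayers in antibiotic-free Alpha MEM with 10% heat-inactivated FCS. Per well: 200 AA8, 300 UV4, 50 EMT6 or 1000 FME cells. Drug added 24 h after seeding and removed after 18 h. Cell mass (protein, methylene blue absorbance) read 72–78 h after washout. IC50 = concentration giving 50% of the mean of eight controls on the same plate.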

[3] = Ratio of mean intracellular to extracellular compound concentration determined under hypoxic conditions 30 mins after exposure to compound at C1.6 concentration; assay type: functional, cell-based
Outline: (§3)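 AA8 suspension (10⁷ cells) made hypoxic with 5% CO₂ in N₂, exposed 30 min at 37 °C to drug at the C1.6. Supernatant and lysed pellet extracted in MeCN. Assayed by C18 HPLC (formate pH 4.5/MeCN gradient, 320 nm), corrected for spiked recoveries. Intracellular level from 11.6 µL cell water/10⁷ cells, with [¹⁴C]sucrose and ³H₂O spaces. Result expressed as Ci/Ce.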

[4] = Partition coefficient (logP); assay type: physicochemical; settings: octanol/water
Outline: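 log P octanol computed with CLOGP rather than measured.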

[5] = (§4) In vitro therapeutic index (aerobic IC50 / hypoxic C1.6); assay type: functional
Outline: (§5)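 Hypoxic C1.6: stirred AA8 gassed with 5% CO₂/N₂ 60 min, drug 30 min, ⁶⁰Co irradiation at 37 °C (~2 Gy/min). D10 from linear-quadratic fit; concentration giving SER 1.6 interpolated. Index = IC50/C1.6.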

FME = assay: Aerobic cytotoxicity against human melanoma FME cells in a growth inhibition microassay; assay type: functional; outline: as §2
CHO-AA8 [6] = assay: Average intracellular compound concentration where the hypoxia sensitizer enhancement ratio (SER)=1.6; assay type: functional, Cricetulus griseus
Outline: (§6)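 Hypoxic stirred AA8 suspensions (10⁷ cells) incubated 30 min at the C1.6 concentration. Cells and supernatant separated by centrifugation and extracted into MeCN. Drug measured by C18 HPLC with formate pH 4.5/MeCN gradient, absorbance 320 nm. Values corrected for recovery using spiked medium or lysed pellets. Mean intracellular concentration calculated assuming 11.6 µL cell water and 1.1 µL pellet extracellular water per 10⁷ cells.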

CHO-AA8 [7] = assay: Average intracellular compound concentration where the sensitizer enhancement ratio (SER)=1.6 under hypoxia; assay type: functional, Cricetulus griseus; outline: as §6
[8] = The ratio of aerobic CT10 to hypoxic CT10.; assay type: functional
Outline: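 Clonogenic assay on stirred plateau-phase AA8 suspensions (10⁶/mL), gassed with 5% CO₂ in air or in N₂ after 60 min preequilibration. Survival sampled every 0.5–1 h up to 8 h at several drug concentrations. CT10 taken at each concentration. Interpolated aerobic CT10 divided by hypoxic CT10 at the same time; ranges cover 1–8 h exposure.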

EMT6 = assay: Aerobic cytotoxicity against murine mammary carcinoma EMT6 cells in a growth inhibition microassay; assay type: functional, Mus musculus; outline: as §2
UV4 = assay: Aerobic cytotoxicity against UV4 cells in a growth inhibition microassay; assay type: functional, Cricetulus griseus; outline: as §2
CHO-AA8 [9] = assay: Average intracellular compound concentration when the hypoxic SER=1.6.; assay type: functional, Cricetulus griseus; outline: as §6
[10] = as §4; assay type: cell-based, Cricetulus griseus; settings: chinese hamster, CHO-AA8 cells; read-out: TI; outline: as §5
CHO-AA8 [11] = assay: Compound concentration at which sensitizer enhancement ratio =1.6 under hypoxia.; assay type: functional, Cricetulus griseus
Outline: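 Stirred AA8 suspensions gassed 60 min with 5% CO2 in N2. Drug added 30 min before ⁶⁰Co irradiation at 37 °C (ca. 2 Gy/min, typically 6 Gy steps). Clonogenic survival taken against unirradiated cells from the same culture. Linear-quadratic fit gives D10; SER = D10 without/with drug, determined over a range of concentrations to estimate C1.6. Only concentrations with minimal drug toxicity during irradiation were used.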

[12] = Ratio of mean intracellular to extracellular compound concentration determined under hypoxic condition.; assay type: functional, cell-based; outline: as §3
CHO-AA8 [13] = assay: (§7) Compound concentration required to reduce cell survival to 10% of control values under hypoxic condition; assay type: functional, Cricetulus griseus
Outline: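 Plateau-phase AA8 cells (10⁶/mL) in magnetically stirred 10-mL cultures, gassed continuously with N2 plus 5% CO2. Cells and drug pre-equilibrated 60 min. Clonogenic plating every 0.5–1 h for up to 8 h at several concentrations. CT10 (concentration × time for 10% survival) estimated at each concentration.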

CHO-AA8 [14] = assay: as §7; assay type: cell-based, Cricetulus griseus; settings: chinese hamster; outline: as §1
CHO-AA8 [15] = assay: Average intracellular compound concentration when the hypoxic SER=1.6; assay type: functional, Cricetulus griseus; outline: as §6

SMILES	CT10 (CHO-AA8 [1]) [mM-hr]	IC50 (CHO-AA8 [2]) [mM]	Uptake ratio [3]	logP [4]	TI [5]	Hypersensitivity factor (FME)	C1.6 (CHO-AA8 [6]) [mM]	C1.6 (CHO-AA8 [7]) [mM]	Ratio [8]	Hypersensitivity factor (EMT6)	Hypersensitivity factor (UV4)	C1.6 (CHO-AA8 [9]) [mM]	selectivity ratio [10]	C1.6 (CHO-AA8 [11]) [mM]	Uptake ratio [12]	CT10 (CHO-AA8 [13]) [mM-hr]	CT10 (CHO-AA8 [14]) [mM-hr]	C1.6 (CHO-AA8 [15]) [mM]
O=C(CCCn1ccnc1[N+](=O)[O-])NCCn1ccnc1	26	24	0.33	1.32	6	3	1.32	4	8	4.2	1.3							
Cc1ncc([N+](=O)[O-])n1CCNC(=O)Cn1c([N+](=O)[O-])cnc1C	50	7.7		-0.76		2.3			2	4.4	1	4.1	2.8	2.7	1.5			
COCC(O)Cn1ccnc1[N+](=O)[O-] (stereo not given) [MISONIDAZOLE]	8.3		0.9		28	1.9	0.4	0.43	25	3.6	1.4							
Cc1ncc([N+](=O)[O-])n1CCNC(=O)CCCCCn1ccnc1[N+](=O)[O-]				-0.22					> 17			0.36	1.2	0.65	0.55	1.5		
O=C(CCCn1ccnc1[N+](=O)[O-])NCCn1ccnc1[N+](=O)[O-]				-1.55					> 6				1.7	1.54	0.5		3.4	0.77
O=C(CCCn1ccnc1[N+](=O)[O-])NCCn1cncc1[N+](=O)[O-]		> 4.2		-1.55		>2.1			> 30	>1.7		0.27	> 4.7	0.9	0.3		0.8	
O=C(CCCn1ccnc1[N+](=O)[O-])NCCn1cnc([N+](=O)[O-])c1				-1.55								>0.36	< 1.6	>1.1			> 15	
